Data as given in ChEMBL document CHEMBL4049446 (J Med Chem, 2017).

Tests used:
[1] = Inhibition of HIV1 protease expressed in Escherichia coli using 2-aminobenzoyl-Thr-Ile-Nle-Phe(p-N02)-Gln-Arg-NH as substrate preincubated for 5 to 10 mins followed by substrate addition measured after 1 hr by fluorescence assay; set-up: species or system Human immunodeficiency virus 1
[2] = test system: Human immunodeficiency virus 1; assay: Antiviral activity against HIV1 Lai infected in human MT2 cells; type: functional, cell-based; details: Human immunodeficiency virus 1, M:B_Lai
[3] = test system: Human immunodeficiency virus 1; assay: Antiviral activity against darunavir-resistant HIV1 derived from 51 passages harboring protease L10I/I15V/K20R/L24I/V32I/L33F/M36I/M46L/I54M/L63P/K70Q/V82I/I84V/L89M mutant infected in human MT4 cells assessed as reduction in p24 Gag protein production after 7 days by chemiluminescent enzyme immunoassay; type: functional, cell-based; details: Human immunodeficiency virus 1, MT4, 168 h
[4] = test system: Human immunodeficiency virus 1; assay: Antiviral activity against wild type HIV1 NL4-3 infected in human MT4 cells assessed as reduction in p24 Gag protein production after 7 days by chemiluminescent enzyme immunoassay; type: functional, cell-based; details: Human immunodeficiency virus 1, NL4-3, MT4, 168 h
[5] = test system: Human immunodeficiency virus 1; assay: Ratio of IC50 for darunavir-resistant HIV1 derived from 51 passages harboring protease L10I/I15V/K20R/L24I/V32I/L33F/M36I/M46L/I54M/L63P/K70Q/V82I/I84V/L89M mutant infected in human MT4 cells to IC50 for wild type HIV1 NL4.3 infected in human MT4 cells; type: functional
In short: (§1)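 Fold change is the IC50 against each resistant variant divided by the IC50 against wild-type HIV-1 NL4-3, measured in the same triplicate antiviral assays (three independent experiments).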

[6] = test system: Human immunodeficiency virus 1; assay: Antiviral activity against darunavir-resistant HIV1 derived from 20 passages harboring protease L10I/I15V/K20R/L24I/V32I/M36I/M46L/L63P/V82A/L89M mutant infected in human MT4 cells assessed as reduction in p24 Gag protein production after 7 days by chemiluminescent enzyme immunoassay; type: functional, cell-based; details: Human immunodeficiency virus 1, MT4, 168 h
In short: (§2)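 MT-4 cells (1×10^4) exposed to 50 TCID50 of wild-type HIV-1 NL4-3 or DRV-selected variants (20, 30 or 51 passages) and cultured with various inhibitor concentrations. IC50 read by p24 assay. Run in triplicate; mean ± 1 standard deviation from three independent experiments.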

[7] = test system: Human immunodeficiency virus 1; assay: Ratio of IC50 for darunavir-resistant HIV1 derived from 30 passages harboring protease L10I/I15V/K20R/L24I/V32I/M36I/M46L/L63P/K70R/V82A/I84V/L89M mutant infected in human MT4 cells to IC50 for wild type HIV1 NL4.3 infected in human MT4 cells; type: functional; in short: as §1
[8] = test system: Human immunodeficiency virus 1; assay: Ratio of IC50 for darunavir-resistant HIV1 derived from 20 passages harboring protease L10I/I15V/K20R/L24I/V32I/M36I/M46L/L63P/V82A/L89M mutant infected in human MT4 cells to IC50 for wild type HIV1 NL4.3 infected in human MT4 cells; type: functional; in short: as §1
[9] = test system: Human immunodeficiency virus 1; assay: Antiviral activity against darunavir-resistant HIV1 derived from 30 passages harboring protease L10I/I15V/K20R/L24I/V32I/M36I/M46L/L63P/K70R/V82A/I84V/L89M mutant infected in human MT4 cells assessed as reduction in p24 Gag protein production after 7 days by chemiluminescent enzyme immunoassay; type: functional, cell-based; details: Human immunodeficiency virus 1, MT4, 168 h; in short: as §2
[10] = test system: Human immunodeficiency virus 1; assay: Antiviral activity against lopinavir-resistant HIV1 NL4-3 harboring protease L10F/V32I/M46I/I47A/A71V/I84V mutant infected in human MT4 cells assessed as reduction in p24 Gag protein production after 7 days by chemiluminescent enzyme immunoassay; type: functional, cell-based; details: Human immunodeficiency virus 1, NL4-3, MT4, 168 h
In short: (§3)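 Variants are HIV-1 NL4-3 selected in vitro under protease inhibitors: APV, ATV, IDV, LPV, NFV and SQV at 5 µM, TPV at 15 µM. Assays run in triplicate; IC50 given as mean ± 1 standard deviation from three independent experiments.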

[11] = test system: Human immunodeficiency virus 1; assay: Ratio of IC50 for tipranavir-resistant HIV1 NL4-3 harboring protease L10I/L33I/M36I/M46I/I54V/K55R/I62V/L63P/A71V/G73S/V82T/L90M/I93L mutant infected in human MT4 cells to IC50 for wild type HIV1 NL4.3 infected in human MT4 cells; type: functional; in short: as §1
[12] = test system: Human immunodeficiency virus 1; assay: Antiviral activity against saquinavir-resistant HIV1 NL4-3 harboring protease L10I/N37D/G48V/I54V/L63P/G73C/I84V/L90M mutant infected in human MT4 cells assessed as reduction in p24 Gag protein production after 7 days by chemiluminescent enzyme immunoassay; type: functional, cell-based; details: Human immunodeficiency virus 1, NL4-3, MT4, 168 h; in short: as §3
[13] = test system: Human immunodeficiency virus 1; assay: Ratio of IC50 for atazanavir-resistant HIV1 NL4-3 harboring protease L23I/E34Q/K43I/M46I/I50L/G51A/L63P/A71V/V82A/T91A mutant infected in human MT4 cells to IC50 for wild type HIV1 NL4.3 infected in human MT4 cells; type: functional; in short: as §1
[14] = test system: Human immunodeficiency virus 1; assay: Ratio of IC50 for lopinavir-resistant HIV1 NL4-3 harboring protease L10F/V32I/M46I/I47A/A71V/I84V mutant infected in human MT4 cells to IC50 for wild type HIV1 NL4.3 infected in human MT4 cells; type: functional; in short: as §1
[15] = test system: Human immunodeficiency virus 1; assay: Ratio of IC50 for nelfinavir-resistant HIV1 NL4-3 harboring protease L10F/K20T/D30N/K45I/A71V/V77I mutant infected in human MT4 cells to IC50 for wild type HIV1 NL4.3 infected in human MT4 cells; type: functional; in short: as §1
[16] = test system: Human immunodeficiency virus 1; assay: Antiviral activity against nelfinavir-resistant HIV1 NL4-3 harboring protease L10F/K20T/D30N/K45I/A71V/V77I mutant infected in human MT4 cells assessed as reduction in p24 Gag protein production after 7 days by chemiluminescent enzyme immunoassay; type: functional, cell-based; details: Human immunodeficiency virus 1, NL4-3, MT4, 168 h; in short: as §3
[17] = test system: Human immunodeficiency virus 1; assay: Ratio of IC50 for indinavir-resistant HIV1 NL4-3 harboring protease L10F/L24I/M46I/I54V/L63P/A71V/G73S/V82T mutant infected in human MT4 cells to IC50 for wild type HIV1 NL4.3 infected in human MT4 cells; type: functional; in short: as §1
[18] = test system: Human immunodeficiency virus 1; assay: Ratio of IC50 for amprenavir-resistant HIV1 NL4-3 harboring protease L10F/V32I/L33F/M46L/I54M/A71V mutant infected in human MT4 cells to IC50 for wild type HIV1 NL4.3 infected in human MT4 cells; type: functional; in short: as §1
[19] = test system: Human immunodeficiency virus 1; assay: Antiviral activity against indinavir-resistant HIV1 NL4-3 harboring protease L10F/L24I/M46I/I54V/L63P/A71V/G73S/V82T mutant infected in human MT4 cells assessed as reduction in p24 Gag protein production after 7 days by chemiluminescent enzyme immunoassay; type: functional, cell-based; details: Human immunodeficiency virus 1, NL4-3, MT4, 168 h; in short: as §3
[20] = test system: Human immunodeficiency virus 1; assay: Ratio of IC50 for saquinavir-resistant HIV1 NL4-3 harboring protease L10I/N37D/G48V/I54V/L63P/G73C/I84V/L90M mutant infected in human MT4 cells to IC50 for wild type HIV1 NL4.3 infected in human MT4 cells; type: functional; in short: as §1
[21] = test system: Human immunodeficiency virus 1; assay: Antiviral activity against atazanavir-resistant HIV1 NL4-3 harboring protease L23I/E34Q/K43I/M46I/I50L/G51A/L63P/A71V/V82A/T91A mutant infected in human MT4 cells assessed as reduction in p24 Gag protein production after 7 days by chemiluminescent enzyme immunoassay; type: functional, cell-based; details: Human immunodeficiency virus 1, NL4-3, MT4, 168 h; in short: as §3
[22] = test system: Human immunodeficiency virus 1; assay: Antiviral activity against tipranavir-resistant HIV1 NL4-3 harboring protease L10I/L33I/M36I/M46I/I54V/K55R/I62V/L63P/A71V/G73S/V82T/L90M/I93L mutant infected in human MT4 cells assessed as reduction in p24 Gag protein production after 7 days by chemiluminescent enzyme immunoassay; type: functional, cell-based; details: Human immunodeficiency virus 1, NL4-3, MT4, 168 h; in short: as §3
[23] = test system: Human immunodeficiency virus 1; assay: Antiviral activity against amprenavir-resistant HIV1 NL4-3 harboring protease L10F/V32I/L33F/M46L/I54M/A71V mutant infected in human MT4 cells assessed as reduction in p24 Gag protein production after 7 days by chemiluminescent enzyme immunoassay; type: functional, cell-based; details: Human immunodeficiency virus 1, NL4-3, MT4, 168 h; in short: as §3

SMILES	Ki [1] [nM]	IC50 [2] [nM]	IC50 [3] [nM]	IC50 [4] [nM]	Ratio IC50 [5]	IC50 [6] [nM]	Ratio IC50 [7]	Ratio IC50 [8]	IC50 [9] [nM]	IC50 [10] [nM]	Ratio IC50 [11]	IC50 [12] [nM]	Ratio IC50 [13]	Ratio IC50 [14]	Ratio IC50 [15]	IC50 [16] [nM]	Ratio IC50 [17]	Ratio IC50 [18]	IC50 [19] [nM]	Ratio IC50 [20]	other results
COc1ccc(S(=O)(=O)N(CC(C)C)C[C@@H](O)[C@H](Cc2ccccc2)NC(=O)O[C@H]2C3CO[C@H]4OCC2C4C3)cc1 (some centres not stated)	0.014	2.7	–	–	–	–	–	–	–	–	–	–	–	–	–	–	–	–	–	–	–
CC(C)(C)NC(=O)[C@@H]1C[C@@H]2CCCC[C@@H]2CN1C[C@@H](O)[C@H](Cc1ccccc1)NC(=O)[C@H](CC(N)=O)NC(=O)c1ccc2ccccc2n1	–	21	–	–	–	–	–	–	–	–	–	–	–	–	–	–	–	–	–	–	–
CC(C)CN(C[C@@H](O)[C@H](Cc1ccccc1)NC(=O)O[C@H]1CO[C@H]2OCC[C@H]21)S(=O)(=O)c1ccc2nc(NC3CC3)sc2c1	0.01	1.9	480	2	240	7.7	15	4	30	–	–	–	–	–	–	–	–	–	–	–	–
COC(=O)N[C@H](C(=O)N[C@@H](Cc1ccccc1)[C@@H](O)CN(Cc1ccc(-c2ccccn2)cc1)NC(=O)[C@@H](NC(=O)OC)C(C)(C)C)C(C)(C)C [ATAZANAVIR]	–	–	–	4.2	–	–	–	–	–	45	>238	510	>238	11	4	17	15	0.9	62	121	IC50 [21]: > 1000 nM; IC50 [22]: > 1000 nM; IC50 [23]: 3.8 nM
Cc1cccc(C)c1OCC(=O)N[C@@H](Cc1ccccc1)[C@@H](O)C[C@H](Cc1ccccc1)NC(=O)[C@H](C(C)C)N1CCCNC1=O [LOPINAVIR]	–	–	> 1000	20	>50	> 1000	>50	>50	> 1000	> 1000	>50	> 1000	17	>50	2	42	9	16	170	>50	IC50 [21]: 330 nM; IC50 [22]: > 1000 nM; IC50 [23]: 310 nM
COc1ccc(S(=O)(=O)N(CC(C)C)C[C@@H](O)[C@H](Cc2ccccc2)NC(=O)O[C@@H]2C3CO[C@H]4OCC2C4C3)cc1 (some centres not stated)	10.8	> 1000	–	–	–	–	–	–	–	–	–	–	–	–	–	–	–	–	–	–	–
CC(C)CN(C[C@@H](O)[C@H](Cc1ccccc1)NC(=O)O[C@H]1C2CO[C@H]3OCC1C3C2)S(=O)(=O)c1ccc(N)cc1 (some centres not stated)	0.013	2.8	> 1000	3.3	>303	30	103	9	340	–	–	–	–	–	–	–	–	–	–	–	–
CC(C)CN(C[C@@H](O)[C@H](Cc1ccccc1)NC(=O)O[C@H]1C2CO[C@H]3OCC1C3C2)S(=O)(=O)c1ccc2nc(NC3CC3)sc2c1 (some centres not stated)	0.04	0.26	35	0.39	90	0.17	5	0.4	1.8	0.0026	0.15	0.03	0.5	0.007	0.07	0.028	0.03	0.7	0.012	0.08	IC50 [21]: 0.19 nM; IC50 [22]: 0.057 nM; IC50 [23]: 0.27 nM
